The results in this text go back to PubChem BioAssay.

A short description of assay [1]: Her2 expression decrease, cell viability multiplex – SKBR3 breast tumor cells, AlphaScreen, ATP viability, primary screen (AID 461;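 active = Her2 level under about 52% in both replicate screens, with viability over 70% of control, limit read from the data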;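 as to Her2 level: lower value means less Her2 protein in the cells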;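 as to viability: percent of carrier control wells set as 100% viability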). The settings on record: SKBR3 Her2 protein level, 18-24 h, measured here: SKBR3 viability, ATP luminescence, at 10 µM.
In assay [2] the target is Receptor tyrosine-protein kinase erbB-2 (Homo sapiens) (UniProt P04626). The assay is described as above. The settings on record: 18-24 h, at 10 µM, stronger effect = lower value.
Sequence of Receptor tyrosine-protein kinase erbB-2 (Homo sapiens) (P04626 whole entry, looked up): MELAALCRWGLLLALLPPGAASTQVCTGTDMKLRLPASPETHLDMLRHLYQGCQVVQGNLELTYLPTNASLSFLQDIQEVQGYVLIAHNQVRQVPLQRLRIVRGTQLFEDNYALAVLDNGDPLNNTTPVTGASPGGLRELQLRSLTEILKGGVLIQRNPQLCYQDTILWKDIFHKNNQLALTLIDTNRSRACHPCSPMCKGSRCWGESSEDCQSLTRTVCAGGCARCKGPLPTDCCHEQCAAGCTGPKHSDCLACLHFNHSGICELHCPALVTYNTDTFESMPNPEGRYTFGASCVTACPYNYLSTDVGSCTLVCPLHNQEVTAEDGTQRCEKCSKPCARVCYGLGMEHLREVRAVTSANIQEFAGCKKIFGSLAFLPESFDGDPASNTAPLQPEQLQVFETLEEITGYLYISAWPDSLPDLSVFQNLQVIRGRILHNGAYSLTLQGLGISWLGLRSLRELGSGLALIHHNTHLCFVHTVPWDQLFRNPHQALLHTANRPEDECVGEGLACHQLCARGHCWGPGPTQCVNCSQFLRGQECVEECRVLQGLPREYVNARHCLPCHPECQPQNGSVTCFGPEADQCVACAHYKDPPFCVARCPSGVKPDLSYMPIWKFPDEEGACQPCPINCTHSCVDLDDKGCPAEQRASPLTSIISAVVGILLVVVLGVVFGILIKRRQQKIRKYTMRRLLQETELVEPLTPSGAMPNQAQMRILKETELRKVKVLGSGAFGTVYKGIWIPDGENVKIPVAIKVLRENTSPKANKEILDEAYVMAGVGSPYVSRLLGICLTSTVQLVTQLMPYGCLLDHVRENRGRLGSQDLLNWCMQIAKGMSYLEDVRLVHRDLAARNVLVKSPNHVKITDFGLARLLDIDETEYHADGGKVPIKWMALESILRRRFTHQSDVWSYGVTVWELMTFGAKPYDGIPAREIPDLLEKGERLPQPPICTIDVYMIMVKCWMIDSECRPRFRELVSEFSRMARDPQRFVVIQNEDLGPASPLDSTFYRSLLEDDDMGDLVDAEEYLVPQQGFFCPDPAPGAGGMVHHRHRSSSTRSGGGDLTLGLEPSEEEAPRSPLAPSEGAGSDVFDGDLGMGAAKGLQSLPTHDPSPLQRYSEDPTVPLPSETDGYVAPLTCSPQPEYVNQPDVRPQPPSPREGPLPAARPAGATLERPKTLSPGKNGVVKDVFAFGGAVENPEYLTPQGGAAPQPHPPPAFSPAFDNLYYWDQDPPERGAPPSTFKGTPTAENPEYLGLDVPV
Assay [3] is described as follows: reduced viability of SK-BR-3 breast cancer cells – cell-based, 24 h, human, pilot screen (AID 572;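 active = viability at or below 10% of carrier control in both of two separate runs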;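 also: compound exposure lasted between 18 and 24 h rather than exactly 24 h; 100% = carrier-treated control wells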). The settings on record: SK-BR-3 viability, CellTiter-Glo luminescence, at 10 µM, stronger effect = lower value. A general note: In ATP-based viability assays light output follows the ATP content of the culture.
Assay [4] in a line: HUVEC growth inhibition – cell-based, human, primary screen (AID 575;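 active = viability at or below 30% in both replicate assays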;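 also: 100% = median of untreated cell wells with 0.1% DMSO on each plate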). The settings on record: HUVEC proliferation, CellTiter-Glo luminescence, 72 h; at 10 µM; stronger effect = lower value. Put shortly: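 system = HUVEC primary cells | amount = 1250 cells/well | buffer or medium = supplemented EBM, 2% fetal bovine serum | dosing = single-point 10 µM, DMSO 0.1% final | times = 72 h compound incubation | detection = CTG luminescence | read-out = % viability relative to median vehicle-well signal on each plate | control set = vehicle and MePR control wells | format = collagen-coated 384-well format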

A short description of assay [5]: H69AR cell proliferation blockers – human, duplicate replicates, primary screen (AID 580).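 Also: 100% = mean luminescence of untreated wells and 0% = no signal.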 To be noted: H69AR lung tumor cells viability, ATP luminescence, 72 h; at 10 µM; stronger effect = lower value.
A short description of assay [6]: MRP1 drug-resistance reversers in H69AR cells – cell-based, doxorubicin co-treatment, pilot screen (AID 601;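 active = viability loss from added drug above about 55%, and viability with drug at most 40%, in both replicates, limit read from the data, passing the limit was not always enough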). The settings on record: CellTiter-Glo, 72 h, at 10 µM; for differential viability (reversal): stronger effect = higher value.
Assay [7] can be described thus: yeast transport mutant growth inhibition pilot in 384-well plates, post-Golgi transport modulator project (AID 636; in the data active = inhibition above about 31%). To be noted: absorbance 615 nm, about 18 h, stronger effect = higher value.
The nature of assay [8]: growth suppression of yeast trafficking mutant, preliminary HTS, modulators of trafficking downstream of Golgi apparatus project, 1536-format plate, OD 615 nm (AID 637; in the data active = inhibition above about 30%). To be noted: yeast transport mutant growth, absorbance 615 nm, 18 h; stronger effect = higher value.
The mark [9] stands for this setting: H69AR cells + 2 uM doxorubicin, measured here: viability with 2 uM doxorubicin, stronger effect = lower value.
The mark [10] stands for this setting: H69AR cells, compound alone cytotoxicity.

One may read the viability as a read-out of living cells in per cent, often relative to untreated cells. What is called inhibition is the relative decrease from the control value, in per cent.

The source made the active and inactive calls.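 The calls were made as follows, unless noted: active = viability at or under a set limit in both replicates, limit being median viability minus 3 SD (cut at about 48% in these data, passing the limit was not always enough); inconclusive = at or under the limit in just one replicate; inactive = at or above the limit in both replicates.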

As to `CCc1ccc(CN(C)CCc2ccccn2)cc1`, the viability in assay [1] is 108%; in assay [3] it was 108% (inactive); in assay [4] it was 106% (inactive); in assay [5] it was 102% (inactive); in assay [6] (setting [9]) it was 85.8%; in assay [6] (setting [10]) it was 102%. The Her2 level in assay [2] was 86% (inactive). In addition, the differential viability (reversal) in assay [6] (H69AR cells + 2 uM doxorubicin) is 16.7% (inactive). Besides, the inhibition in assay [7] was -5.62% (inactive); in assay [8], -3.02% (inactive).
For `Nc1nc(CSCc2ccccc2)nc(N2CCOCC2)n1`, the viability was 99.5% in assay [1]; 99.5% (inactive) in assay [3]; 109% (inactive) in assay [4]; 95% (inactive) in assay [5]; 89.2% in assay [6] (setting [9]); 95% in assay [6] (setting [10]). Also, in assay [2], the Her2 level is 93.5% (inactive). Also, in assay [6] (H69AR cells + 2 uM doxorubicin), the differential viability (reversal) is 5.8% (inactive). The inhibition is -5.27% (inactive) in assay [7] and -8.67% (inactive) in assay [8].
With `Cc1nc(NCc2ccco2)c2oc3ccccc3c2n1`, the viability in assay [1] is 114%; in assay [3], 114% (inactive); in assay [4], 100% (inactive); in assay [5], 80.6% (inactive); in assay [6] (setting [9]) it was 81.8%; in assay [6] (setting [10]) it was 80.6%. In addition, the Her2 level in assay [2] is 87% (inactive). Also, the differential viability (reversal) in assay [6] (H69AR cells + 2 uM doxorubicin) is -1.13% (inactive). Also, the values for the inhibition in assay [7] and in assay [8] were -6.4% (inactive) and 4.44% (inactive), respectively.
Regarding `C/C(N)=C(/C#N)C(=O)COC(=O)CCSc1ccccc1`, the viability in assay [1] is 97.5%; in assay [3], 97.5% (inactive); in assay [4], 84.4% (inactive); in assay [5], 101% (inactive); in assay [6] (setting [9]), 101%; in assay [6] (setting [10]) it was 101%. The Her2 level in assay [2] is 89% (inactive). Also, the differential viability (reversal) in assay [6] (H69AR cells + 2 uM doxorubicin) is -0.045% (inactive). The inhibition in assay [7] is -0.13% (inactive); in assay [8], 4.59% (inactive).
As for `Nc1nnnn1/N=C/c1ccccn1`, the viability in assay [1] is 69%; in assay [3], 69% (inactive); in assay [4], 114% (inactive); in assay [5], 97.2% (inactive); in assay [6] (setting [9]), 86.2%; in assay [6] (setting [10]), 97.2%. Further, in assay [2], the Her2 level is 108% (inactive). Further, the differential viability (reversal) in assay [6] (H69AR cells + 2 uM doxorubicin) is 11% (inactive). Also, the inhibition in assay [7] was -4.73% (inactive); in assay [8], 24% (inactive).
As for `CCN(CC)c1ccc(NC(=O)CN2CCN(CC(=O)Nc3ccccc3F)CC2)cc1`, the viability in assay [1] was 81.5%; in assay [3], 81.5% (inactive); in assay [4], 80.2% (inactive); in assay [5], 99.6% (inactive); in assay [6] (setting [9]), 88.6%; in assay [6] (setting [10]), 99.6%. The Her2 level in assay [2] was 93.5% (inactive). Also, the differential viability (reversal) in assay [6] (H69AR cells + 2 uM doxorubicin) was 11% (inactive). Besides, the figures for the inhibition in assay [7] and in assay [8] were -3.95% (inactive) and -1.33% (inactive), respectively.
`CC1CCCCC1NC(=O)CN1CCN(Cc2ccccc2Cl)C1=O` (stereo not given): the viability in assay [1] is 102%; in assay [3], 102% (inactive); in assay [4], 90.9% (inactive); in assay [5], 80.4% (inactive); in assay [6] (setting [9]) it was 68.5%; in assay [6] (setting [10]) it was 80.4%. Also, the Her2 level in assay [2] is 97% (inactive). In addition, the differential viability (reversal) in assay [6] (H69AR cells + 2 uM doxorubicin) is 11.9% (inactive). Further, the inhibition was -4.68% (inactive) in assay [7] and -7.67% (inactive) in assay [8].
On to `N#Cc1c(NC(=O)CSc2nnnn2C2CCCC2)sc2c1CCCC2`, for which the viability in assay [1] is 82.5%; in assay [3], 82.5% (inactive); in assay [4], 94.6% (inactive); in assay [5], 69.9% (inactive); in assay [6] (setting [9]), 68.2%; in assay [6] (setting [10]), 69.9%. In assay [2], the Her2 level is 85% (inactive). Moreover, the differential viability (reversal) in assay [6] (H69AR cells + 2 uM doxorubicin) is 1.64% (inactive). For the same compound, the inhibition in assay [7] was -0.53% (inactive); in assay [8], 0.16% (inactive).
As for `c1ccc(SCc2nc3ccccc3[nH]2)nc1`, the viability in assay [1] was 99.5%; in assay [3], 99.5% (inactive); in assay [4] it was 103% (inactive); in assay [5], 90.6% (inactive); in assay [6] (setting [9]), 97.5%; in assay [6] (setting [10]), 90.6%. The Her2 level in assay [2] was 107% (inactive). For the same compound, in assay [6] (H69AR cells + 2 uM doxorubicin), the differential viability (reversal) is -6.88% (inactive). Moreover, the inhibition in assay [7] was -5.87% (inactive); in assay [8], 22.3% (inactive).
For `c1ccc(CNc2ncnc3ccccc23)cc1`, the viability was 86% in assay [1]; 86% (inactive) in assay [3]; 58.2% (inactive) in assay [4]; 83.8% (inactive) in assay [5]; 97.3% in assay [6] (setting [9]); 83.8% in assay [6] (setting [10]). For the same compound, the Her2 level in assay [2] was 87% (inactive). The differential viability (reversal) in assay [6] (H69AR cells + 2 uM doxorubicin) was -13.6% (inactive). In addition, the inhibition in assay [7] was -5% (inactive); in assay [8], 3.93% (inactive).
For the compound `COc1c(Br)cc2c(C)c(C(=O)O)oc2c1Br`, the viability in assay [1] is 104%; in assay [3] it was 104% (inactive); in assay [4] it was 84.2% (inactive); in assay [5], 94.2% (inactive); in assay [6] (setting [9]) it was 89.3%; in assay [6] (setting [10]), 94.2%. In assay [2], the Her2 level is 102% (inactive). In addition, in assay [6] (H69AR cells + 2 uM doxorubicin), the differential viability (reversal) is 4.95% (inactive). The inhibition in assay [7] was 1.82% (inactive); in assay [8], -4.59% (inactive).
For the compound `COC(=O)c1ccccc1NC(=O)C1CC(=O)N(c2ccc(F)cc2)C1` (stereo not given), the viability in assay [1] was 121%; in assay [3] it was 121% (inactive); in assay [4], 108% (inactive); in assay [5], 96% (inactive); in assay [6] (setting [9]), 80.6%; in assay [6] (setting [10]), 96%. Further, the Her2 level in assay [2] is 77% (inactive). Further, the differential viability (reversal) in assay [6] (H69AR cells + 2 uM doxorubicin) is 15.5% (inactive). Besides, the inhibition is -6.4% (inactive) in assay [7] and 2.13% (inactive) in assay [8].
For `CC(=O)Nc1ccc(S(=O)(=O)n2nc(C)cc2C)cc1`, the viability was 105% in assay [1]; 105% (inactive) in assay [3]; 111% (inactive) in assay [4]; 105% (inactive) in assay [5]; 98.9% in assay [6] (setting [9]); 105% in assay [6] (setting [10]). The Her2 level in assay [2] was 106% (inactive). The differential viability (reversal) in assay [6] (H69AR cells + 2 uM doxorubicin) was 5.88% (inactive). Further, the inhibition was -6.45% (inactive) in assay [7] and 10.3% (inactive) in assay [8].
